According to ChEMBL document CHEMBL4828755, “A sulfonyl fluoride derivative inhibits EGFRL858R/T790M/C797S by covalent modification of the catalytic lysine” (Eur J Med Chem, 2021):
Calls of active or inactive are those of the source. No cut-off for these calls is given here.

How the values were obtained:
[1] = biological target: AMP-activated protein kinase, AMPK (Homo sapiens) (UniProt P54646+O43741+P54619+Q9UGJ0+Q9Y478+Q13131+Q9UGI9); assay: Inhibition of human recombinant AMPK at 1 uM by Z'-LYTE assay; assay type: protein-complex assay
Outline: (§1)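 Z'-LYTE FRET kinase panel; phosphorylation of a reference peptide measured with ATP at each enzyme's Km. Compounds tested in 1% DMSO at 0.1 and/or 1 μM. Values are means of two independent experiments with standard deviations.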

[2] = test system: Epidermal growth factor receptor (Homo sapiens), P00533 [L858R,T790M,C797S]; assay: Covalent binding affinity to recombinant EGFR L858R/T790M/C797S triple mutant (unknown origin) assessed as Lys745 sulfonylation in tryptic digested peptide IPVAIK745ELR at enzyme:compound molar concentration ratio of 1:5 incubated for 1 hr and measured following tryptic digestion by isotopic profiling analysis
Outline: (§2)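 Recombinant triple-mutant EGFR co-incubated with inhibitor at 1:5 molar ratio for 1 h in Kinase Buffer A (50 mM HEPES pH 7.5, 10 mM MgCl2, 1 mM EGTA, 0.01% Brij-35); DMSO vehicle control. Reduced with DTT (15 min, 60°C), alkylated with iodoacetamide, trypsin-digested overnight at 37°C (1:10 trypsin:protein), C18 cleanup, analysed by LC-HRMS in ESI positive mode.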

[3] = biological target: Cyclin-dependent kinase 2 (Homo sapiens) (UniProt P24941); assay: Inhibition of human recombinant CDK2 at 1 uM by Z'-LYTE assay; outline: as §1
[4] = biological target: Tyrosine-protein kinase Lck (Homo sapiens) (UniProt P06239); assay: Inhibition of human recombinant LCK at 1 uM by Z'-LYTE assay; outline: as §1
[5] = biological target: Fibroblast growth factor receptor 4 (Homo sapiens) (UniProt P22455); assay: Inhibition of His-tagged human recombinant FGFR4 ([…] residues) expressed in baculovirus expression system at 1 uM by Z'-LYTE assay; outline: as §1
[6] = biological target: Epidermal growth factor receptor (Homo sapiens, UniProt P00533); assay type: ADME
[7] = biological target: Proto-oncogene tyrosine-protein kinase Src (Homo sapiens) (UniProt P12931); assay: Inhibition of C-terminal His-tagged human recombinant SRC expressed in baculovirus expression system at 1 uM by Z'-LYTE assay; outline: as §1
[8] = test system: Epidermal growth factor receptor (Homo sapiens), P00533 [L858R,T790M,C797S]; assay: Inhibition of EGFR L858R/T790M/C797S triple mutant (unknown origin) expressed in mouse Ba/F3 cells assessed as inhibition of EGF-stimulated receptor phosphorylation at 500 nM incubated for 4 hrs followed by EGF stimulation for 10 mins by western blot analysis; assay type: cell-based; details: BaF3, time 250.0 min
Outline: (§3)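 Ba/F3 cells expressing EGFR L858R/T790M/C797S were treated for 4 h across increasing concentrations (DMSO ≤0.1%), then stimulated with 100 ng/ml EGF for 10 min. Lysates were immunoblotted for pEGFR (Tyr1068), EGFR and actin.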

[9] = test system: Epidermal growth factor receptor (Homo sapiens), P00533 [L858R,T790M,C797S]; assay: Inhibition of EGFR L858R/T790M/C797S triple mutant (unknown origin) expressed in mouse Ba/F3 cells assessed as inhibition of EGF-stimulated receptor phosphorylation incubated for 4 hrs followed by EGF stimulation for 10 mins by western blot analysis; assay type: cell-based; details: BaF3, dose 10-1000 nM, time 250.0 min; outline: as §3
[10] = test system: Epidermal growth factor receptor (Homo sapiens), P00533 [L858R,T790M,C797S]; assay: Inhibition of EGFR L858R/T790M/C797S triple mutant (unknown origin) expressed in mouse Ba/F3 cells assessed as inhibition of EGF-stimulated receptor phosphorylation at 1 uM incubated for 4 hrs followed by washing with buffer solution and later incubation in drug-free medium for 2 to 8 hrs followed by EGF stimulation by western blot analysis; assay type: cell-based; details: BaF3
Outline: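 Ba/F3 cells expressing EGFR L858R/T790M/C797S exposed to 1 μM for 4 h, washed extensively with PBS, and allowed to recover in fresh drug-free medium for 2, 4 or 8 h. Cells then stimulated with 100 ng/ml EGF for 10 min. pEGFR (Tyr1068), total EGFR and actin detected by western blot.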

[11] = test system: Epidermal growth factor receptor (Homo sapiens), P00533 [L858R,T790M,C797S]; assay: Covalent binding affinity to recombinant EGFR L858R/T790M/C797S triple mutant (unknown origin) assessed as Lys745 sulfonylation in tryptic digested peptide IPVAIK745ELR at enzyme:compound molar concentration ratio of 1:5 incubated for 1 hr and measured following tryptic digestion by LC-HRMS analysis; outline: as §2
[12] = biological target: Tyrosine-protein kinase JAK1 (Homo sapiens) (UniProt P23458); assay: Inhibition of GST-tagged human recombinant JAK1 (866 to 1154 residues) expressed in baculovirus expression system at 1 uM by Z'-LYTE assay; outline: as §1
[13] = biological target: Tyrosine-protein kinase Blk (Homo sapiens) (UniProt P51451); assay: Inhibition of His-tagged human full length recombinant BLK expressed in baculovirus expression system at 1 uM by Z'-LYTE assay; outline: as §1
[14] = biological target: T1, Inhibitor of nuclear factor kappa-B kinase subunit beta (Homo sapiens) (UniProt O14920); assay: Inhibition of GST-tagged human full length recombinant IKKbeta expressed in baculovirus expression system at 1 uM by Z'-LYTE assay; outline: as §1
T1 sequence (whole entry): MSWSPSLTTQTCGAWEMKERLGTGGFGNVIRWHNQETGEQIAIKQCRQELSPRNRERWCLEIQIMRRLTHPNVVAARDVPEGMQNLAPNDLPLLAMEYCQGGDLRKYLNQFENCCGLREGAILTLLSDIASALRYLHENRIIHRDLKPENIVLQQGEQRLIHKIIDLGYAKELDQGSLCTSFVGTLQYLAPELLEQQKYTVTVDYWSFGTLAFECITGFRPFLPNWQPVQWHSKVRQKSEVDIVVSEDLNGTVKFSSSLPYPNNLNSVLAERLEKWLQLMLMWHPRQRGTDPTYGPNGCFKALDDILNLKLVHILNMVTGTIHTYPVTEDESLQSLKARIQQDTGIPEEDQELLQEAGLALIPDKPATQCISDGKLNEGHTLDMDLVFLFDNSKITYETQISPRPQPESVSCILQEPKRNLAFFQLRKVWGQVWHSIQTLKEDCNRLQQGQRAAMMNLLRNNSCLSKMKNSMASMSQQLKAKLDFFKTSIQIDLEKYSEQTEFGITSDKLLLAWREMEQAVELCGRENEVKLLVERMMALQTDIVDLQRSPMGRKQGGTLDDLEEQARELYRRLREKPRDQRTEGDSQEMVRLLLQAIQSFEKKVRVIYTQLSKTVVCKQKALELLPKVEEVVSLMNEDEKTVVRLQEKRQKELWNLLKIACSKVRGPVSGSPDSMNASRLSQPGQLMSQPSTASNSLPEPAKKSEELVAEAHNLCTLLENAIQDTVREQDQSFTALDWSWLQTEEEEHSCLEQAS

[15] = biological target: Tyrosine-protein kinase JAK1 (Homo sapiens) (UniProt P23458); assay: Inhibition of GST-tagged human recombinant JAK1 (866 to 1154 residues) expressed in baculovirus expression system at 100 to 1000 nM by Z'-LYTE assay; details: dose 100-1000 nM
[16] = biological target: Platelet-derived growth factor receptor alpha (Homo sapiens) (UniProt P16234); assay: Inhibition of GST-tagged human recombinant PDGFR alpha (550 to 1089 residues) expressed in baculovirus expression system at 100 to 1000 nM by Z'-LYTE assay; details: dose 100-1000 nM
[17] = biological target: Fibroblast growth factor receptor 4 (Homo sapiens) (UniProt P22455); assay: Inhibition of His-tagged human recombinant FGFR4 ([…] residues) expressed in baculovirus expression system at 100 to 1000 nM by Z'-LYTE assay; details: dose 100-1000 nM; outline: as §1

Fibroblast growth factor receptor 4 (Homo sapiens), sequence (P22455 22-802 limits assumed): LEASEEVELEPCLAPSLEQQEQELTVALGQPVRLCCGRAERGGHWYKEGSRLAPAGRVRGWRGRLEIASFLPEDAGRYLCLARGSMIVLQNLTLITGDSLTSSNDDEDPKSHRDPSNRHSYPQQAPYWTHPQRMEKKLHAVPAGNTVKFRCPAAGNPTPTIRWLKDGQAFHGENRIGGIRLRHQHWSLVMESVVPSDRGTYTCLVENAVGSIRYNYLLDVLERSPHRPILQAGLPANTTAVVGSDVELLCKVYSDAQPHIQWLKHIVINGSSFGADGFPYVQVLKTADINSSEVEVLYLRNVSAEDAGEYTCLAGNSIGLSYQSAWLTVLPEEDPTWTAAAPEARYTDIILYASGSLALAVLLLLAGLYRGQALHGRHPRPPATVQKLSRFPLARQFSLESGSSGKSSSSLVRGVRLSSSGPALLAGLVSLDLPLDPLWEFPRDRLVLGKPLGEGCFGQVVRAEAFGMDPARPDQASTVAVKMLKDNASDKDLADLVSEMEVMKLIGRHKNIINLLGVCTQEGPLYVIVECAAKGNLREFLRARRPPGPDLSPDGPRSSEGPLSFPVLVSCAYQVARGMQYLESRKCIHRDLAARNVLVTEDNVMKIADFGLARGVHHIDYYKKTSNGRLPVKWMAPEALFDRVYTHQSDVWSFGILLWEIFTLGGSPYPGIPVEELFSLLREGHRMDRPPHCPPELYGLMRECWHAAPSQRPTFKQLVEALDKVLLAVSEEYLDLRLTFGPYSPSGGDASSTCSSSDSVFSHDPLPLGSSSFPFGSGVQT
Tyrosine-protein kinase JAK1 (Homo sapiens), sequence (P23458 whole entry, the tested form may be a part): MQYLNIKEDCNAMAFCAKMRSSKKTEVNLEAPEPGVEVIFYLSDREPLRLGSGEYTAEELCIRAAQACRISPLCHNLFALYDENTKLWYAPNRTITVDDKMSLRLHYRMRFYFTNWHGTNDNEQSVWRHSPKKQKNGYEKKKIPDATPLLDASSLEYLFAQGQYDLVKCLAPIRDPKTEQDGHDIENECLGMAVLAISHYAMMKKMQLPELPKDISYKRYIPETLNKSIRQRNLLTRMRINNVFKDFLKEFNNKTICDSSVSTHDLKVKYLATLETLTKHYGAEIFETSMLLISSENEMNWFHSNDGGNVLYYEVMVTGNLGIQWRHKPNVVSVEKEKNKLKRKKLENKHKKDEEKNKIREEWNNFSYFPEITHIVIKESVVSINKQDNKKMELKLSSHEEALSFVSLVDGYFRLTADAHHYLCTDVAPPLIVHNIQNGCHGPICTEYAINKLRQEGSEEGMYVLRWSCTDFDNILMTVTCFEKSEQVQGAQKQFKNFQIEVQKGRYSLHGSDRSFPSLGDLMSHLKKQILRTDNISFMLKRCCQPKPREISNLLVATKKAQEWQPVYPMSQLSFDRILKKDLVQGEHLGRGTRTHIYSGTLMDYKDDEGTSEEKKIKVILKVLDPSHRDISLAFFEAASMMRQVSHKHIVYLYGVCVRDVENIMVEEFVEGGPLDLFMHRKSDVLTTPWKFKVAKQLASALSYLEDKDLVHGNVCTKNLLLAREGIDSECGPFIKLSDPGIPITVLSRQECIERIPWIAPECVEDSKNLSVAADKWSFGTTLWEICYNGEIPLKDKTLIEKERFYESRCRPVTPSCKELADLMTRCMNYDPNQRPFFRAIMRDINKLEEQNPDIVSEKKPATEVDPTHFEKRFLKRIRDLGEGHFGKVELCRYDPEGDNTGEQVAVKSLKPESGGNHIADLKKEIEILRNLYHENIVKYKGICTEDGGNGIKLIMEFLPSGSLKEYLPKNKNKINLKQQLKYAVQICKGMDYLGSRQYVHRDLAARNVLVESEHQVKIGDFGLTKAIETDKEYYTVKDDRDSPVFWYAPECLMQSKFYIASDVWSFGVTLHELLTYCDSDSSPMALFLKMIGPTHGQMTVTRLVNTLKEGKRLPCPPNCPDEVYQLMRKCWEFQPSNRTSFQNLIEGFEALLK
Platelet-derived growth factor receptor alpha (Homo sapiens), sequence (P16234 whole entry, the tested form may be a part): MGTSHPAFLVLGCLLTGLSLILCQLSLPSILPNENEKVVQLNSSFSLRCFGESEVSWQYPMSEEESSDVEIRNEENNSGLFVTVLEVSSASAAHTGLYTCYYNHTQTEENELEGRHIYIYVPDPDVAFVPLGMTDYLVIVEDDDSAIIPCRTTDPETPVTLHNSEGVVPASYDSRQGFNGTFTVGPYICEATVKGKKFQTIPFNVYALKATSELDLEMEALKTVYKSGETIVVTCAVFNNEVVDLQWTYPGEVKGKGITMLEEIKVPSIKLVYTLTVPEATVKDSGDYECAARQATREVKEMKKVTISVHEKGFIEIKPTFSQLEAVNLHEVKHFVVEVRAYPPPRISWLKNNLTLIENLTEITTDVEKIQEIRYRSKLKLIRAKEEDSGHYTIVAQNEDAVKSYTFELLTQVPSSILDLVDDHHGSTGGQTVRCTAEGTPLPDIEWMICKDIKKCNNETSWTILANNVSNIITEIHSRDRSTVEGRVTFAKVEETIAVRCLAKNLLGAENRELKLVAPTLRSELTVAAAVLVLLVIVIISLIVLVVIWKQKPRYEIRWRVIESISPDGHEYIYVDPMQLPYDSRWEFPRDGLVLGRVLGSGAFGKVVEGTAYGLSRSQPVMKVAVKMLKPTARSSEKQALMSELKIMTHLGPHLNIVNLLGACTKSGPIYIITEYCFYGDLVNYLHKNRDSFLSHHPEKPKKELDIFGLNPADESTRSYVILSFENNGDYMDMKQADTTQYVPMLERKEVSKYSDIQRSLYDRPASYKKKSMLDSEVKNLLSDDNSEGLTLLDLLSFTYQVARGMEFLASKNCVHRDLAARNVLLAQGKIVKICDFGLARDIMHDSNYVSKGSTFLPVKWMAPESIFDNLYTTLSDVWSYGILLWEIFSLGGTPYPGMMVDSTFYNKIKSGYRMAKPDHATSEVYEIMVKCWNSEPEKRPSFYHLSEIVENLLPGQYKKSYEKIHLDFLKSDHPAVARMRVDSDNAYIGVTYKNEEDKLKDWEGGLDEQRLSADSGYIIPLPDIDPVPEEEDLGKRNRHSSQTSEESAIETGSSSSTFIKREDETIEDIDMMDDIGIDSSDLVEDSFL
Proto-oncogene tyrosine-protein kinase Src (Homo sapiens), sequence (P12931 2-536 limits assumed): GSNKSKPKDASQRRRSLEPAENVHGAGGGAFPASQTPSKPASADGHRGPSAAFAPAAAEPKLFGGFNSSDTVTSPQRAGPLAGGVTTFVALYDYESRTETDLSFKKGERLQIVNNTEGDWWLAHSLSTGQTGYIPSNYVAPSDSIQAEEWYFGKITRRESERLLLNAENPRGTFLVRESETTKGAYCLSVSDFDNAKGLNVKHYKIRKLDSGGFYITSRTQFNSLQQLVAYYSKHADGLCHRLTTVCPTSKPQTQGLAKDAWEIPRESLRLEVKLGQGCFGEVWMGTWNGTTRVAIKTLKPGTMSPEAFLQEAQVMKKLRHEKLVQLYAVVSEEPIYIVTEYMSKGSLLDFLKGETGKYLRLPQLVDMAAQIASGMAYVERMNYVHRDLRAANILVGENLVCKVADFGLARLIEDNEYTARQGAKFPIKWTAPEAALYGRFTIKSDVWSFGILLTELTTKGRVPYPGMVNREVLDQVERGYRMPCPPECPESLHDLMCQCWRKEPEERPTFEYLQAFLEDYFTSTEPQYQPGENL
Tyrosine-protein kinase Blk (Homo sapiens), sequence (P51451 2-505 limits assumed): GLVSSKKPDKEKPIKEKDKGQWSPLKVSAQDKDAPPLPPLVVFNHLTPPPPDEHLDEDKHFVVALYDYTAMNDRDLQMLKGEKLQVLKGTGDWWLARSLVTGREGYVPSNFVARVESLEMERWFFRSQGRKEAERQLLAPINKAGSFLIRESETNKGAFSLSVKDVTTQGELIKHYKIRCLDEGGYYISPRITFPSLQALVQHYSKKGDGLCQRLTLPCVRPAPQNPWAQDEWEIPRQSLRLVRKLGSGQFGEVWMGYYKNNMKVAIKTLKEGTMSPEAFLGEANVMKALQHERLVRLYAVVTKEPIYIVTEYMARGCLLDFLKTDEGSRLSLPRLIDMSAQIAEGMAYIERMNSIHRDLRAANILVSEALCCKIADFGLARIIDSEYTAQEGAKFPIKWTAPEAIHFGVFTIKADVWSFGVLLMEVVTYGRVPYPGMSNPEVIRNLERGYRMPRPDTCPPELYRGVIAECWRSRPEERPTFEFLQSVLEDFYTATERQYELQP
Tyrosine-protein kinase Lck (Homo sapiens), sequence (P06239 2-509 limits assumed): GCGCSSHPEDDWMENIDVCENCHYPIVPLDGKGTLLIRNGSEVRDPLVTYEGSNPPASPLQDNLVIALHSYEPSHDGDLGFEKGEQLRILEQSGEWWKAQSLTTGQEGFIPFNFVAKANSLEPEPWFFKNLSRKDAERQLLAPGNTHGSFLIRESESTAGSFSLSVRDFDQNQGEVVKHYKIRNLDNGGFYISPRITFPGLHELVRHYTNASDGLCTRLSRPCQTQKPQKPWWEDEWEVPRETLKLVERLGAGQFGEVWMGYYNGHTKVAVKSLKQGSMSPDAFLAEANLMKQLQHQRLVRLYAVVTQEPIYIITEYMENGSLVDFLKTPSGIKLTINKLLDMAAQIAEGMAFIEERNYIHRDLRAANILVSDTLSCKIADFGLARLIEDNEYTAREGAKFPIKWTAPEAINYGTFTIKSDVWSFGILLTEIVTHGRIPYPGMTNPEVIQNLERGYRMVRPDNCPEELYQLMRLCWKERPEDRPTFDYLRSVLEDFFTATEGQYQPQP

COc1cc(N2CCN(C(C)=O)CC2)ccc1Nc1ncc(Cl)c(Nc2ccc(NCc3ccc(S(=O)(=O)F)cc3)cc2)n1
inhibition [1]: 100% | Activity [2]: Active | inhibition [3]: 100% | inhibition [4]: 100% | inhibition [5]: < 25% | IC50 [6]: 210 nM | inhibition [7]: 100% | inhibition [8]: 100% | inhibition [9]: Dose-Dependent Effect | inhibition [10]: inactive | Activity [11]: Active | inhibition [12]: Active | inhibition [13]: 100% | inhibition [14]: < 25%

C#CCNC(=O)c1cc(Nc2cc(C3CC3)[nH]n2)nc(N2CCN(Cc3ccc(S(=O)(=O)F)cc3)CC2)n1
inhibition [15]: inactive | inhibition [16]: inactive | inhibition [17]: inactive
